Results reported in ChEMBL document CHEMBL2417464, “Design and synthesis of novel quinazoline nitrogen mustard derivatives as potential therapeutic agents for cancer” (Eur J Med Chem, 2013).
Activity calls are given as the source filed them. The calls are words filed in the database; no cut-off is given here.

What was measured:
HepG2 [1] = assay: Cytotoxicity against human HepG2 cells after 72 hrs by MTT assay; type: functional, cell-based; settings: HepG2, 72 h
MCF7 = assay: Cytotoxicity against human MCF7 cells after 72 hrs by MTT assay; type: functional, cell-based; settings: MCF7, 72 h
A549 = assay: Cytotoxicity against human A549 cells after 72 hrs by MTT assay; type: functional, cell-based; settings: A549, 72 h
[2] = Cytotoxicity against human SH-SY5Y cells after 72 hrs by MTT assay; type: functional, cell-based
DU-145 = assay: Cytotoxicity against human DU145 cells after 72 hrs by MTT assay; type: functional, cell-based; settings: DU-145, 72 h
Mus musculus [3] = assay: Toxicity in nude mouse transfected with human HepG2 cells assessed as decrease in body weight at 20 mg/kg, iv administered from day 9 every other day for 7 times relative to negative control; type: organism-based; set-up: dose 20 mg/kg, route intravenous; settings: in vivo
Procedure, shortened: (§1)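 HepG2 tumor-bearing mice (18–22 g, tumors 140–160 mg, 7–14 days post-inoculation). Dosing i.v. every other day, 7 doses, at 10 or 20 mg/kg; sorafenib and vehicle controls given identically. Body weight recorded every two days; mean change compared with vehicle group.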

HepG2 [4] = assay: Antitumor activity against human HepG2 cells transfected in nude mouse assessed as tumor growth regression at 20 mg/kg, iv administered from day 9 post-infection every other day for 7 times relative to negative control; type: functional
Procedure, shortened: (§2)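 HepG2 xenograft in mice, started 7–14 days after tumor cell inoculation (mice 18–22 g, tumors 140–160 mg). Dosing i.v. every other day, 7 doses, at 10 or 20 mg/kg; sorafenib and vehicle controls given the same way. Tumor dimensions recorded every two days. Growth regression expressed relative to vehicle control.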

[5] = Cytotoxicity against human GES-1 cells after 48 hrs by MTT assay; type: cell-based; settings: GES1, 48 h
HepG2 [6] = assay: Antitumor activity against human HepG2 cells transfected in nude mouse assessed as tumor growth regression at 10 mg/kg, iv administered from day 9 post-infection every other day for 7 times relative to negative control; type: functional; procedure, shortened: as §2
HepG2 [7] = assay: Cell cycle arrest in human HepG2 cells assessed as increase in S phase accumulation at 2 to 4 uM after 48 hrs by propidium iodide staining-based flow cytometry; type: functional
Procedure, shortened: (§3)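 HepG2 seeded 3 × 10⁵/well, 24 h, then exposed to a range of concentrations for 48 h. Cells fixed in ice-cold 70% ethanol ≥24 h, PBS-washed, RNase A treated, PI-stained 30 min at 4 °C in the dark. DNA content by flow cytometry gives G1, S, G2/M and sub-G1 fractions; mean of three independent determinations.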

HepG2 [8] = assay: Cell cycle arrest in human HepG2 cells assessed as decrease in G1 phase accumulation at 2 to 4 uM after 48 hrs by propidium iodide staining-based flow cytometry; type: functional; procedure, shortened: as §3
HepG2 [9] = assay: Induction of apoptosis in human HepG2 cells after 48 hrs by Annexin V-FITC/propidium iodide staining-based flow cytometry; type: functional, cell-based
HepG2 [10] = assay: Induction of apoptosis in human HepG2 cells assessed as late apoptotic cells at 4 uM after 48 hrs by Annexin V-FITC/propidium iodide staining-based flow cytometry (reference value: 2.13%); type: functional
HepG2 [11] = assay: Induction of apoptosis in human HepG2 cells assessed as early apoptotic cells at 6 uM after 48 hrs by Annexin V-FITC/propidium iodide staining-based flow cytometry (reference value: 0.86%); type: functional
HepG2 [12] = assay: Induction of apoptosis in human HepG2 cells assessed as late apoptotic cells at 2 uM after 48 hrs by Annexin V-FITC/propidium iodide staining-based flow cytometry (reference value: 2.13%); type: functional
HepG2 [13] = assay: Induction of apoptosis in human HepG2 cells assessed as early apoptotic cells at 4 uM after 48 hrs by Annexin V-FITC/propidium iodide staining-based flow cytometry (reference value: 0.86%); type: functional
Mus musculus [14] = assay: Toxicity in nude mouse transfected with human HepG2 cells assessed as change in body weight at 10 mg/kg, iv administered from day 9 every other day for 7 times relative to negative control; type: organism-based; set-up: dose 10 mg/kg, route intravenous; settings: in vivo; procedure, shortened: as §1
HepG2 [15] = assay: Induction of apoptosis in human HepG2 cells assessed as late apoptotic cells at 6 uM after 48 hrs by Annexin V-FITC/propidium iodide staining-based flow cytometry (reference value: 2.13%); type: functional
HepG2 [16] = assay: Induction of apoptosis in human HepG2 cells assessed as early apoptotic cells at 2 uM after 48 hrs by Annexin V-FITC/propidium iodide staining-based flow cytometry (reference value: 0.86%); type: functional
HepG2 [17] = assay: Cell cycle arrest in human HepG2 cells assessed as increase in G2/M phase accumulation at 2 to 4 uM after 48 hrs by propidium iodide staining-based flow cytometry; type: functional; procedure, shortened: as §3
HepG2 [18] = assay: Cell cycle arrest in human HepG2 cells assessed as increase in sub G1 phase accumulation after 48 hrs by propidium iodide staining-based flow cytometry; type: functional; procedure, shortened: as §3
HepG2 [19] = assay: Cell cycle arrest in human HepG2 cells assessed as increase in G2/M phase accumulation after 48 hrs by propidium iodide staining-based flow cytometry; type: functional; procedure, shortened: as §3
HepG2 [20] = assay: Cell cycle arrest in human HepG2 cells assessed as increase in S phase accumulation after 48 hrs by propidium iodide staining-based flow cytometry; type: functional; procedure, shortened: as §3

Structure (SMILES)	IC50 (HepG2 [1]) [µM]	IC50 (MCF7) [µM]	IC50 (A549) [µM]	IC50 [2] [µM]	IC50 (DU-145) [µM]	also measured
COc1cc2ncnc(Nc3ccc(N(CCCl)CCCl)cc3)c2cc1OC(C)=O	47.1	28.9	28.8	17.4	49.2	
COCCOc1cc2ncnc(Nc3ccc(N(CCCl)CCCl)cc3)c2cc1OCCOC	85	> 100	> 100	13.2	> 100	
COc1cc2ncnc(Nc3cccc(N(CCCl)CCCl)c3)c2cc1OC(C)=O	29.1	39.9	39.1	24	21.6	
COc1cc2ncnc(Nc3ccc(N(CCCl)CCCl)cc3)c2cc1OCCCN1CCOCC1	12.2	55	27.7	20.7	16.9	
COc1cc2ncnc(Nc3ccccc3N(CCCl)CCCl)c2cc1OC	77.2	89.2	81.5	22.6	> 100	
CNC(=O)c1cc(Oc2ccc(NC(=O)Nc3ccc(Cl)c(C(F)(F)F)c3)cc2)ccn1 [SORAFENIB]	8.42	11.3	27.7	19.5	24.9	Activity (Mus musculus [3]): Toxic; TGI (HepG2 [4]): Active; IC50 [5]: 15.8 µM; TGI (HepG2 [6]): Active
COc1cc2ncnc(Nc3ccc(N(CCCl)CCCl)cc3)c2cc1O	46.7	41.9	53.4	43.9	75.2	
COc1cc2ncnc(Nc3ccccc3N(CCCl)CCCl)c2cc1OC(C)=O	48.4	57.1	62.9	28.2	99.4	
COc1cc2ncnc(Nc3ccc(N(CCCl)CCCl)cc3)c2cc1OC	29.9	51.1	> 100	7.36	> 100	
COc1cc2ncnc(Nc3cccc(N(CCCl)CCCl)c3)c2cc1OCCCN1CCOCC1	3.06	10.5	6.71	8.6	20	Activity (HepG2 [7]): Active; Activity (HepG2 [8]): Active; Activity (HepG2 [9]): Dose-dependent effect; Activity (HepG2 [10]): 32.13%; Activity (HepG2 [11]): 17.9%; Activity (Mus musculus [3]): Toxic; inhibition in vivo at 20 mg/kg (HepG2 [4]; HepG2, 216 h, read-out: TGI): 47.3%; Activity (HepG2 [12]): 6.64%; Activity (HepG2 [13]): 9.26%; Activity (Mus musculus [14]): Non-toxic; Activity (HepG2 [15]): 57.7%; Activity (HepG2 [16]): 4.58%; Activity (HepG2 [17]): Active; Activity (HepG2 [18]): Dose-dependent effect; inhibition in vivo at 10 mg/kg (HepG2 [6]; HepG2, 216 h, read-out: TGI): 26.5%; Activity (HepG2 [19]): Dose-dependent effect; Activity (HepG2 [20]): Dose-dependent effect
COc1cc2ncnc(Nc3cccc(N(CCCl)CCCl)c3)c2cc1OC	17.4	> 100	> 100	12.4	> 100	
COCCOc1cc2ncnc(Nc3ccccc3N(CCCl)CCCl)c2cc1OCCOC	11.3	97.7	33.1	45.8	> 100	
COc1cc2ncnc(Nc3cccc(N(CCCl)CCCl)c3)c2cc1O	23.3	67.4	33	21.1	41.5	
COCCOc1cc2ncnc(Nc3cccc(N(CCCl)CCCl)c3)c2cc1OCCOC	33.5	> 100	77.4	16.9	> 100	
